# The source made the active and inactive calls. No cut-off for these calls is given here.
# Tested on: HeLa
# Assay: Cytotoxicity against human HeLa cells after 48 hrs by MTT assay
# Format: functional, cell-based
# Conditions: not given
# Method in brief: (§1)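 Cells seeded at 5000 per well, left overnight, then exposed to compound at 0–50 μM for 48 h. MTT (20 μL of 2.5 mg mL−1) added for a further 4 h at 37 °C, formazan dissolved in DMSO, absorbance read at 570 nm. Quadruplicate wells, N > 2 determinations, mean IC50 taken as the concentration reducing cell number to 50%.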
row,SMILES,IC50 [µM]
1,COc1cc(Cn2c(/C=C3\SC(=S)N(CC(=O)O)C3=O)nc3ccccc32)cc(OC)c1,17.7
2,COc1ccc2nc(/C=C3\SC(=S)N(CC(=O)O)C3=O)n(Cc3ccccc3F)c2c1,28.1
3,Cc1ccc(Cn2c(/C=C3\SC(=S)N(CC(=O)O)C3=O)nc3ccc(Cl)cc32)cc1,11
4,O=C(O)CN1C(=O)/C(=C/c2nc3ccccc3n2CC(=O)c2ccc(Cl)cc2)SC1=S,27.3
5,Cc1ccc(Cn2c(/C=C3\SC(=S)N(CC(=O)O)C3=O)nc3ccc(F)cc32)cc1,3.92
6,COc1ccc2nc(/C=C3\SC(=S)N(CC(=O)O)C3=O)n(Cc3ccc(C)cc3)c2c1,6.44
7,O=C(O)CN1C(=O)/C(=C/c2nc3cc(F)ccc3n2Cc2ccccc2F)SC1=S,> 50
8,O=C(O)CN1C(=O)/C(=C/c2nc3ccc(F)cc3n2Cc2ccccc2F)SC1=S,> 50

# Tested on: HL-60
# Assay: Cytotoxicity against human HL60 cells after 48 hrs by MTT assay
# Format: functional, cell-based
# Conditions: HL-60, 48 h
# Method in brief: as §1
row,SMILES,IC50 [µM]
1,COc1cc(Cn2c(/C=C3\SC(=S)N(CC(=O)O)C3=O)nc3ccccc32)cc(OC)c1,1.41
2,COc1ccc2nc(/C=C3\SC(=S)N(CC(=O)O)C3=O)n(Cc3ccccc3F)c2c1,6.44
3,Cc1ccc(Cn2c(/C=C3\SC(=S)N(CC(=O)O)C3=O)nc3ccc(Cl)cc32)cc1,2.84
4,O=C(O)CN1C(=O)/C(=C/c2nc3ccccc3n2CC(=O)c2ccc(Cl)cc2)SC1=S,2.43
5,Cc1ccc(Cn2c(/C=C3\SC(=S)N(CC(=O)O)C3=O)nc3ccc(F)cc32)cc1,1.69
6,COc1ccc2nc(/C=C3\SC(=S)N(CC(=O)O)C3=O)n(Cc3ccc(C)cc3)c2c1,1.92
7,O=C(O)CN1C(=O)/C(=C/c2nc3cc(F)ccc3n2Cc2ccccc2F)SC1=S,> 50
8,O=C(O)CN1C(=O)/C(=C/c2nc3ccc(F)cc3n2Cc2ccccc2F)SC1=S,5.23

# Tested on: MDA-MB-231
# Assay: Cytotoxicity against human MDA-MB-231 cells after 48 hrs by MTT assay
# Format: functional, cell-based
# Conditions: MDA-MB-231, 48 h
# Method in brief: as §1
row,SMILES,IC50 [µM]
1,COc1cc(Cn2c(/C=C3\SC(=S)N(CC(=O)O)C3=O)nc3ccccc32)cc(OC)c1,1.28
2,COc1ccc2nc(/C=C3\SC(=S)N(CC(=O)O)C3=O)n(Cc3ccccc3F)c2c1,22.4
3,Cc1ccc(Cn2c(/C=C3\SC(=S)N(CC(=O)O)C3=O)nc3ccc(Cl)cc32)cc1,3.96
4,O=C(O)CN1C(=O)/C(=C/c2nc3ccccc3n2CC(=O)c2ccc(Cl)cc2)SC1=S,1.12
5,Cc1ccc(Cn2c(/C=C3\SC(=S)N(CC(=O)O)C3=O)nc3ccc(F)cc32)cc1,3.86
6,COc1ccc2nc(/C=C3\SC(=S)N(CC(=O)O)C3=O)n(Cc3ccc(C)cc3)c2c1,3.77
7,O=C(O)CN1C(=O)/C(=C/c2nc3cc(F)ccc3n2Cc2ccccc2F)SC1=S,22.4
8,O=C(O)CN1C(=O)/C(=C/c2nc3ccc(F)cc3n2Cc2ccccc2F)SC1=S,> 50

# Tested on: Raji
# Assay: Cytotoxicity against human Raji cells after 48 hrs by MTT assay
# Format: functional, cell-based
# Conditions: not given
# Method in brief: as §1
row,SMILES,IC50 [µM]
1,COc1cc(Cn2c(/C=C3\SC(=S)N(CC(=O)O)C3=O)nc3ccccc32)cc(OC)c1,2.11
2,COc1ccc2nc(/C=C3\SC(=S)N(CC(=O)O)C3=O)n(Cc3ccccc3F)c2c1,12.3
3,Cc1ccc(Cn2c(/C=C3\SC(=S)N(CC(=O)O)C3=O)nc3ccc(Cl)cc32)cc1,2.79
4,O=C(O)CN1C(=O)/C(=C/c2nc3ccccc3n2CC(=O)c2ccc(Cl)cc2)SC1=S,3.18
5,Cc1ccc(Cn2c(/C=C3\SC(=S)N(CC(=O)O)C3=O)nc3ccc(F)cc32)cc1,2.44
6,COc1ccc2nc(/C=C3\SC(=S)N(CC(=O)O)C3=O)n(Cc3ccc(C)cc3)c2c1,10.8
7,O=C(O)CN1C(=O)/C(=C/c2nc3cc(F)ccc3n2Cc2ccccc2F)SC1=S,20.4
8,O=C(O)CN1C(=O)/C(=C/c2nc3ccc(F)cc3n2Cc2ccccc2F)SC1=S,22.4

# Tested on: PC-3
# Assay: Cytotoxicity against human PC3 cells after 48 hrs by MTT assay
# Format: functional, cell-based
# Conditions: PC-3, 48 h
# Method in brief: as §1
row,SMILES,IC50 [µM]
1,COc1cc(Cn2c(/C=C3\SC(=S)N(CC(=O)O)C3=O)nc3ccccc32)cc(OC)c1,6.37
2,COc1ccc2nc(/C=C3\SC(=S)N(CC(=O)O)C3=O)n(Cc3ccccc3F)c2c1,> 50
3,Cc1ccc(Cn2c(/C=C3\SC(=S)N(CC(=O)O)C3=O)nc3ccc(Cl)cc32)cc1,1.52
4,O=C(O)CN1C(=O)/C(=C/c2nc3ccccc3n2CC(=O)c2ccc(Cl)cc2)SC1=S,6.45
5,Cc1ccc(Cn2c(/C=C3\SC(=S)N(CC(=O)O)C3=O)nc3ccc(F)cc32)cc1,5.82
6,COc1ccc2nc(/C=C3\SC(=S)N(CC(=O)O)C3=O)n(Cc3ccc(C)cc3)c2c1,16.2
7,O=C(O)CN1C(=O)/C(=C/c2nc3cc(F)ccc3n2Cc2ccccc2F)SC1=S,> 50
8,O=C(O)CN1C(=O)/C(=C/c2nc3ccc(F)cc3n2Cc2ccccc2F)SC1=S,> 50

# Tested on: A549
# Assay: Cytotoxicity against human A549 cells after 48 hrs by MTT assay
# Format: functional, cell-based
# Conditions: A549, 48 h
# Method in brief: as §1
row,SMILES,IC50 [µM]
1,COc1cc(Cn2c(/C=C3\SC(=S)N(CC(=O)O)C3=O)nc3ccccc32)cc(OC)c1,5.17
2,COc1ccc2nc(/C=C3\SC(=S)N(CC(=O)O)C3=O)n(Cc3ccccc3F)c2c1,36.2
3,Cc1ccc(Cn2c(/C=C3\SC(=S)N(CC(=O)O)C3=O)nc3ccc(Cl)cc32)cc1,9.97
4,O=C(O)CN1C(=O)/C(=C/c2nc3ccccc3n2CC(=O)c2ccc(Cl)cc2)SC1=S,9.85
5,Cc1ccc(Cn2c(/C=C3\SC(=S)N(CC(=O)O)C3=O)nc3ccc(F)cc32)cc1,9.64
6,COc1ccc2nc(/C=C3\SC(=S)N(CC(=O)O)C3=O)n(Cc3ccc(C)cc3)c2c1,23.6
7,O=C(O)CN1C(=O)/C(=C/c2nc3cc(F)ccc3n2Cc2ccccc2F)SC1=S,32.6
8,O=C(O)CN1C(=O)/C(=C/c2nc3ccc(F)cc3n2Cc2ccccc2F)SC1=S,> 50

# Species: Homo sapiens
# Assay: Inhibition of human topoisomerase 2-mediated pBR322 DNA relaxation at 20 uM after 30 mins by agarose gel electrophoresis
# Conditions: not given
row,SMILES,inhibition
1,COc1cc(Cn2c(/C=C3\SC(=S)N(CC(=O)O)C3=O)nc3ccccc32)cc(OC)c1,Active
2,Cc1ccc(Cn2c(/C=C3\SC(=S)N(CC(=O)O)C3=O)nc3ccc(Cl)cc32)cc1,Active
3,O=C(O)CN1C(=O)/C(=C/c2nc3ccccc3n2CC(=O)c2ccc(Cl)cc2)SC1=S,Active
4,COc1ccc2nc(/C=C3\SC(=S)N(CC(=O)O)C3=O)n(Cc3ccc(C)cc3)c2c1,Active

# Further lines, results first:
row,inhibition,SMILES
1,Active,COc1ccc2nc(/C=C3\SC(=S)N(CC(=O)O)C3=O)n(Cc3ccccc3F)c2c1
2,Active,Cc1ccc(Cn2c(/C=C3\SC(=S)N(CC(=O)O)C3=O)nc3ccc(F)cc32)cc1
3,inactive,O=C(O)CN1C(=O)/C(=C/c2nc3cc(F)ccc3n2Cc2ccccc2F)SC1=S
4,Active,O=C(O)CN1C(=O)/C(=C/c2nc3ccc(F)cc3n2Cc2ccccc2F)SC1=S

# Species: Homo sapiens
# Assay: Inhibition of human topoisomerase 2-mediated pBR322 DNA relaxation at 10 uM after 30 mins by agarose gel electrophoresis
# Conditions: not given
row,SMILES,inhibition
1,COc1cc(Cn2c(/C=C3\SC(=S)N(CC(=O)O)C3=O)nc3ccccc32)cc(OC)c1,Active
2,O=C(O)CN1C(=O)/C(=C/c2nc3ccccc3n2CC(=O)c2ccc(Cl)cc2)SC1=S,Active

# More lines, now with the values ahead:
row,inhibition,SMILES
1,Active,COc1ccc2nc(/C=C3\SC(=S)N(CC(=O)O)C3=O)n(Cc3ccccc3F)c2c1
2,Active,Cc1ccc(Cn2c(/C=C3\SC(=S)N(CC(=O)O)C3=O)nc3ccc(F)cc32)cc1
3,Active,O=C(O)CN1C(=O)/C(=C/c2nc3ccc(F)cc3n2Cc2ccccc2F)SC1=S

# Species: Homo sapiens
# Assay: Inhibition of human topoisomerase 2-mediated pBR322 DNA relaxation at 50 uM after 30 mins by agarose gel electrophoresis
# Conditions: not given
# Method in brief: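 Relaxation of 200 ng supercoiled pBR322 by 1 U Topo II (TopoGEN) in 20 μL buffer: 50 mM Tris-HCl pH 8.0, 150 mM NaCl, 10 mM MgCl2, 2 mM ATP, 0.5 mM DTT, 30 μg/mL BSA. Incubated 30 min at 37 °C, stopped with sarcosyl/glycerol dye. Products run on 1% agarose in TAE (1.5 h, 75 V), Ged Red stained, UV imaged; etoposide positive control.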
row,SMILES,inhibition
1,Cc1ccc(Cn2c(/C=C3\SC(=S)N(CC(=O)O)C3=O)nc3ccc(Cl)cc32)cc1,Active
2,COc1ccc2nc(/C=C3\SC(=S)N(CC(=O)O)C3=O)n(Cc3ccc(C)cc3)c2c1,Active

# More lines, now with the values ahead:
row,inhibition,SMILES
1,Active,COc1ccc2nc(/C=C3\SC(=S)N(CC(=O)O)C3=O)n(Cc3ccccc3F)c2c1
2,Active,Cc1ccc(Cn2c(/C=C3\SC(=S)N(CC(=O)O)C3=O)nc3ccc(F)cc32)cc1
3,Active,O=C(O)CN1C(=O)/C(=C/c2nc3cc(F)ccc3n2Cc2ccccc2F)SC1=S
4,Active,O=C(O)CN1C(=O)/C(=C/c2nc3ccc(F)cc3n2Cc2ccccc2F)SC1=S

# Molecular target: T1, DNA topoisomerase 1 (Homo sapiens) (UniProt P11387)
# T1 sequence (whole entry): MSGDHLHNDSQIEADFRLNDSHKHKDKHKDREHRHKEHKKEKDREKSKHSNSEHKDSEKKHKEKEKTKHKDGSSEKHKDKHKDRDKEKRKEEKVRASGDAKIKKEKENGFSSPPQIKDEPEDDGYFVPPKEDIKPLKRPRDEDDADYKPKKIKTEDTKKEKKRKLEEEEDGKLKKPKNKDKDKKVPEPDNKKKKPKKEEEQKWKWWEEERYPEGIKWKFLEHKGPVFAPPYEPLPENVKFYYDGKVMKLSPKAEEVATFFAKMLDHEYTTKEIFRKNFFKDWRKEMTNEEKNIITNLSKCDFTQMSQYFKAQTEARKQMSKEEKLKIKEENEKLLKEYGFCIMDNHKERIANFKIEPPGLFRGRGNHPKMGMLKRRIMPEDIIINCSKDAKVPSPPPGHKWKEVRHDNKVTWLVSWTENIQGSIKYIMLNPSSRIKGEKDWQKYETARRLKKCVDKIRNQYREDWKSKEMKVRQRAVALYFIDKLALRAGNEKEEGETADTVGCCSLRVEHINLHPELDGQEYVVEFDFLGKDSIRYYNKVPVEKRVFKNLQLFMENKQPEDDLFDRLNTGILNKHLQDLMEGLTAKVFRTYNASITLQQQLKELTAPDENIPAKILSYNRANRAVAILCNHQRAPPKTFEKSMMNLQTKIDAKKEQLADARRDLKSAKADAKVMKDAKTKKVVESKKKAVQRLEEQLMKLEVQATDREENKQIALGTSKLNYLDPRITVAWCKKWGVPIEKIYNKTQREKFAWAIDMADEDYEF
# Assay: Inhibition of topoisomerase 1 (unknown origin)-mediated pBR322 DNA relaxation at 50 uM after 30 mins by agarose gel electrophoresis
# Conditions: not given
# Method in brief: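 Topo I relaxation of pBR322 with compound at 30 min, 37 °C, camptothecin positive control. Stopped with SDS/bromophenol blue/glycerol dye, run on 1% agarose in TAE for 1.5 h, Ged Red stained, UV visualized.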
row,SMILES,inhibition
1,Cc1ccc(Cn2c(/C=C3\SC(=S)N(CC(=O)O)C3=O)nc3ccc(Cl)cc32)cc1,inactive
2,O=C(O)CN1C(=O)/C(=C/c2nc3ccccc3n2CC(=O)c2ccc(Cl)cc2)SC1=S,inactive
3,COc1ccc2nc(/C=C3\SC(=S)N(CC(=O)O)C3=O)n(Cc3ccc(C)cc3)c2c1,inactive

# More lines, now with the values ahead:
row,inhibition,SMILES
1,inactive,COc1ccc2nc(/C=C3\SC(=S)N(CC(=O)O)C3=O)n(Cc3ccccc3F)c2c1
2,inactive,Cc1ccc(Cn2c(/C=C3\SC(=S)N(CC(=O)O)C3=O)nc3ccc(F)cc32)cc1
3,inactive,O=C(O)CN1C(=O)/C(=C/c2nc3cc(F)ccc3n2Cc2ccccc2F)SC1=S
4,inactive,O=C(O)CN1C(=O)/C(=C/c2nc3ccc(F)cc3n2Cc2ccccc2F)SC1=S
